Legend:
Escherichia coli [1] = test: Antimicrobial activity against Escherichia coli at 100 ug/mL after 24 hrs by well plate method; assay type: functional; details: read-out: IZ
Summary of the method: (§1)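 Agar well diffusion in nutrient agar. About 1 cm³ of a 24 h broth culture was placed in sterile dishes, and molten agar at 45 °C was poured over it and set. 6 mm wells were bored and filled with compound in DMSO (100 or 50). Plates were incubated 24 h at 37 °C, and the inhibition zone was read in mm. Duplicate runs, with standard deviation; amoxicillin as reference.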

Staphylococcus aureus [2] = test: Antimicrobial activity against Staphylococcus aureus at 50 ug/mL after 24 hrs by well plate method; assay type: functional; details: read-out: IZ; summary of the method: as §1
Candida albicans [3] = test: Antimicrobial activity against Candida albicans at 50 ug/mL after 72 hrs by well plate method; assay type: functional; details: read-out: IZ
Summary of the method: (§2)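 Antifungal well-plate assay on Sabouraud dextrose agar using a 72 h old broth culture of the fungal strain. Wells were filled with compound dissolved in DMSO (100 or 50), and the zone of inhibition around each well was measured. […] served as reference.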

[4] = system: Chrysosporium keratinophilum; test: Antimicrobial activity against Chrysosporium keratinophilum at 50 ug/mL after 72 hrs by well plate method; assay type: functional; details: read-out: IZ; summary of the method: as §2
Salmonella typhi [5] = test: Antimicrobial activity against Salmonella typhi at 50 ug/mL after 24 hrs by well plate method; assay type: functional, Salmonella enterica subsp. enterica serovar Typhi; details: Salmonella enterica, read-out: IZ
Summary of the method: (§3)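 Agar well diffusion in nutrient agar: about 1 cm³ of a 24 h broth culture placed in a sterile dish, molten agar at 45 °C poured over it and allowed to set. 6 mm holes cut with a sterile cork borer and filled with compound solution in DMSO. Incubated 24 h at 37 °C; inhibition zone diameter read in mm. Run in duplicate, standard deviation calculated.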

Escherichia coli [6] = test: Antimicrobial activity against Escherichia coli at 50 ug/mL after 24 hrs by well plate method; assay type: functional; details: read-out: IZ; summary of the method: as §1
Candida albicans [7] = test: Antimicrobial activity against Candida albicans at 100 ug/mL after 72 hrs by well plate method; assay type: functional; details: read-out: IZ; summary of the method: as §2
Nannizzia gypsea [8] = test: Antimicrobial activity against Microsporum gypseum at 100 ug/mL after 72 hrs by well plate method; assay type: functional; details: read-out: IZ; summary of the method: as §2
Bacillus subtilis [9] = test: Antimicrobial activity against Bacillus subtilis at 100 ug/mL after 24 hrs by well plate method; assay type: functional; details: read-out: IZ; summary of the method: as §1
Salmonella typhi [10] = test: Antimicrobial activity against Salmonella typhi at 100 ug/mL after 24 hrs by well plate method; assay type: functional, Salmonella enterica subsp. enterica serovar Typhi; details: Salmonella enterica, read-out: IZ; summary of the method: as §3
Aspergillus flavus [11] = test: Antimicrobial activity against Aspergillus flavus at 100 ug/mL after 72 hrs by well plate method; assay type: functional; details: read-out: IZ
Aspergillus flavus [12] = test: Antimicrobial activity against Aspergillus flavus at 50 ug/mL after 72 hrs by well plate method; assay type: functional; details: read-out: IZ
Staphylococcus aureus [13] = test: Antimicrobial activity against Staphylococcus aureus at 100 ug/mL after 24 hrs by well plate method; assay type: functional; details: read-out: IZ; summary of the method: as §1
Bacillus subtilis [14] = test: Antimicrobial activity against Bacillus subtilis at 50 ug/mL after 24 hrs by well plate method; assay type: functional; details: read-out: IZ; summary of the method: as §1
[15] = system: Chrysosporium keratinophilum; test: Antimicrobial activity against Chrysosporium keratinophilum at 100 ug/mL after 72 hrs by well plate method; assay type: functional; details: read-out: IZ; summary of the method: as §2
Nannizzia gypsea [16] = test: Antimicrobial activity against Microsporum gypseum at 50 ug/mL after 72 hrs by well plate method; assay type: functional; details: read-out: IZ; summary of the method: as §2

## Cc1ccccc1-c1nnc(Cc2nn(CCN3CCOCC3)c(=O)c3ccccc23)o1
Escherichia coli [1]
  zone of inhibition at 100 µg/mL: 5.5 mm
Staphylococcus aureus [2]
  zone of inhibition at 50 µg/mL: 1.5 mm
Candida albicans [3]
  zone of inhibition at 50 µg/mL: 0 mm
[4]
  zone of inhibition at 50 µg/mL: 0 mm
Salmonella typhi [5]
  zone of inhibition at 50 µg/mL: 2.5 mm
Escherichia coli [6]
  zone of inhibition at 50 µg/mL: 2.5 mm
Candida albicans [7]
  zone of inhibition at 100 µg/mL: 1.5 mm
Nannizzia gypsea [8]
  zone of inhibition at 100 µg/mL: 2 mm
Bacillus subtilis [9]
  zone of inhibition at 100 µg/mL: 4.5 mm
Salmonella typhi [10]
  zone of inhibition at 100 µg/mL: 5 mm
Aspergillus flavus [11]
  zone of inhibition at 100 µg/mL: 3 mm
Aspergillus flavus [12]
  zone of inhibition at 50 µg/mL: 1.5 mm
Staphylococcus aureus [13]
  zone of inhibition at 100 µg/mL: 3.5 mm
Bacillus subtilis [14]
  zone of inhibition at 50 µg/mL: 2.5 mm
[15]
  zone of inhibition at 100 µg/mL: 2.5 mm
Nannizzia gypsea [16]
  zone of inhibition at 50 µg/mL: 1 mm

## O=c1c2ccccc2c(Cc2nnc(-c3ccsc3)o2)nn1CCN1CCOCC1
Escherichia coli [1]
  zone of inhibition at 100 µg/mL: 8.5 mm
Staphylococcus aureus [2]
  zone of inhibition at 50 µg/mL: 3.5 mm
Candida albicans [3]
  zone of inhibition at 50 µg/mL: 4.5 mm
[4]
  zone of inhibition at 50 µg/mL: 3.5 mm
Salmonella typhi [5]
  zone of inhibition at 50 µg/mL: 4.5 mm
Escherichia coli [6]
  zone of inhibition at 50 µg/mL: 3.5 mm
Candida albicans [7]
  zone of inhibition at 100 µg/mL: 7.5 mm
Nannizzia gypsea [8]
  zone of inhibition at 100 µg/mL: 10.5 mm
Bacillus subtilis [9]
  zone of inhibition at 100 µg/mL: 6 mm
Salmonella typhi [10]
  zone of inhibition at 100 µg/mL: 7.5 mm
Aspergillus flavus [11]
  zone of inhibition at 100 µg/mL: 9.5 mm
Aspergillus flavus [12]
  zone of inhibition at 50 µg/mL: 6.5 mm
Staphylococcus aureus [13]
  zone of inhibition at 100 µg/mL: 5 mm
Bacillus subtilis [14]
  zone of inhibition at 50 µg/mL: 3 mm
[15]
  zone of inhibition at 100 µg/mL: 6.5 mm
Nannizzia gypsea [16]
  zone of inhibition at 50 µg/mL: 7.5 mm

## O=c1c2ccccc2c(Cc2nnc(-c3ccc(Cl)nc3)o2)nn1CCN1CCOCC1
Escherichia coli [1]
  zone of inhibition at 100 µg/mL: 5.5 mm
Staphylococcus aureus [2]
  zone of inhibition at 50 µg/mL: 3.5 mm
Candida albicans [3]
  zone of inhibition at 50 µg/mL: 6.5 mm
[4]
  zone of inhibition at 50 µg/mL: 1.5 mm
Salmonella typhi [5]
  zone of inhibition at 50 µg/mL: 3.5 mm
Escherichia coli [6]
  zone of inhibition at 50 µg/mL: 1.5 mm
Candida albicans [7]
  zone of inhibition at 100 µg/mL: 10.5 mm
Nannizzia gypsea [8]
  zone of inhibition at 100 µg/mL: 9.5 mm
Bacillus subtilis [9]
  zone of inhibition at 100 µg/mL: 9 mm
Salmonella typhi [10]
  zone of inhibition at 100 µg/mL: 6.5 mm
Aspergillus flavus [11]
  zone of inhibition at 100 µg/mL: 8 mm
Aspergillus flavus [12]
  zone of inhibition at 50 µg/mL: 4.5 mm
Staphylococcus aureus [13]
  zone of inhibition at 100 µg/mL: 7 mm
Bacillus subtilis [14]
  zone of inhibition at 50 µg/mL: 4.5 mm
[15]
  zone of inhibition at 100 µg/mL: 4.5 mm
Nannizzia gypsea [16]
  zone of inhibition at 50 µg/mL: 4 mm
